The target of data set [1] is T1, Amine oxidase [flavin-containing] A (Homo sapiens, UniProt P21397).
T1 sequence (P21397 whole entry): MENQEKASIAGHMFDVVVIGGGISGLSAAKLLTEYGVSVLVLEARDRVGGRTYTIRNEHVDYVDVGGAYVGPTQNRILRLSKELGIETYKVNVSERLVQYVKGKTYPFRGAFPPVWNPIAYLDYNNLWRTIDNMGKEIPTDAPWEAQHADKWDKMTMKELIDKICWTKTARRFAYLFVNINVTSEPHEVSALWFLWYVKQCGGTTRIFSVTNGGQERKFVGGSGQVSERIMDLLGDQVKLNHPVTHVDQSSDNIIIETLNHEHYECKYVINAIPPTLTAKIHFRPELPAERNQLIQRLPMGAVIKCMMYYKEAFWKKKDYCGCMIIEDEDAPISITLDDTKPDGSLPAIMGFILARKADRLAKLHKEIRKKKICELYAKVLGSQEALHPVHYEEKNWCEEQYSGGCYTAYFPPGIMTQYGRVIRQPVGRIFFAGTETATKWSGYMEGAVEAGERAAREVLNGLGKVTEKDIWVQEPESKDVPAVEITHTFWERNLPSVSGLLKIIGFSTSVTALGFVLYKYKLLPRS
As to the kind of experiment: Inhibition of recombinant human MAO-A expressed in baculovirus infected BTITN-5B1-4 insect cells using p-tyramine as substrate incubated for 10 mins followed by substrate addition measured after 15 mins by Amplex Red assay. Also on record: species or system BTI-TN-5B1-4.

Data set [2] deals with T1, Amine oxidase [flavin-containing] A. Description: Inhibition of recombinant human MAO-A expressed in baculovirus infected BTITN-5B1-4 insect cells using p-tyramine as substrate at 100 uM incubated for 10 mins followed by substrate addition measured after 15 mins by Amplex Red assay. The conditions noted are these: bti-tn-5b1-4, 25 min. An outline of the steps:
(§1)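 Microsomal hMAO-A from baculovirus-infected BTI-TN 5B1-4 cells, 1.1 μg protein, in 0.05 M sodium phosphate pH 7.4, preincubated with compound 10 min at 37 °C. Started with 200 μM Amplex Red, 1 U/mL HRP and 1 mM p-tyramine (final). Resorufin fluorescence (ex 545/em 590 nm) read over 15 min at 37 °C; background without enzyme subtracted; vehicle controls run.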

Another data set deals with SH-SY5Y. As to the kind of experiment: Neurotoxicity against human SH-SY5Y cells assessed as reduction in cell viability at 100 uM incubated for 24 hrs by MTT assay. It is filed as functional, cell-based. Summed up: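 SH-SY5Y cells in Ham's F12/EMEM 1:1 with 15% FBS, seeded at 2×10^5 cells/mL and grown 24 h. Treated with 100 μM compound (1% DMSO) for 24 h, then MTT for 2 h; formazan dissolved in DMSO and absorbance read at 540 nm. Viability as % of vehicle control; at least 3 experiments, ANOVA with Bonferroni test.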

Data set [3] deals with T2, Amine oxidase [flavin-containing] B (Homo sapiens, UniProt P27338).
T2 sequence (P27338 whole entry): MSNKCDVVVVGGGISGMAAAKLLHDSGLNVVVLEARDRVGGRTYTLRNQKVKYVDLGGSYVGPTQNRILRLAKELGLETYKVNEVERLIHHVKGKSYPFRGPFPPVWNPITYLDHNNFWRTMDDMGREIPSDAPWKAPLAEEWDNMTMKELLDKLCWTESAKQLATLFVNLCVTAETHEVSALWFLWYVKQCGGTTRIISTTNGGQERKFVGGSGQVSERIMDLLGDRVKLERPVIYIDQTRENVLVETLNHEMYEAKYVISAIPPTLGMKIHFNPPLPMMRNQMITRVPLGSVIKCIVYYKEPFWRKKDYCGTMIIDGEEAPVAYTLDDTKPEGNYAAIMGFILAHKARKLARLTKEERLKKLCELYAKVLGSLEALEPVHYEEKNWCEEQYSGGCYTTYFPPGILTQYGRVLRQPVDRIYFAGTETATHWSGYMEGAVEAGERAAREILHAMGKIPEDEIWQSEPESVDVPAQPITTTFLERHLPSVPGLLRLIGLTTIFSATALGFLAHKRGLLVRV
As to the kind of experiment: Inhibition of recombinant human MAO-B expressed in baculovirus infected BTITN-5B1-4 insect cells using p-tyramine as substrate at 100 uM incubated for 10 mins followed by substrate addition measured after 15 mins by Amplex Red assay relative to control. To be noted: BTI-TN-5B1-4, human, 25 min.

In data set [4] the target is T2, Amine oxidase [flavin-containing] B. As to the kind of experiment: Inhibition of recombinant human MAO-B expressed in baculovirus infected BTITN-5B1-4 insect cells using p-tyramine as substrate incubated for 10 mins followed by substrate addition measured after 15 mins by Amplex Red assay. Also on record: species or system BTI-TN-5B1-4.
Data set [5] has the same target. Description: Inhibition of recombinant human MAO-B expressed in baculovirus infected BTITN-5B1-4 insect cells using p-tyramine as substrate at 100 uM incubated for 10 mins followed by substrate addition measured after 15 mins by Amplex Red assay. The conditions noted are these: bti-tn-5b1-4, 25 min.
For data set [6], the target named is T1, Amine oxidase [flavin-containing] A. Description: Inhibition of recombinant human MAO-A expressed in baculovirus infected BTITN-5B1-4 insect cells using p-tyramine as substrate at 100 uM incubated for 10 mins followed by substrate addition measured after 15 mins by Amplex Red assay relative to control. The conditions noted are these: BTI-TN-5B1-4, human, 25 min. An outline of the steps:
as §1

The nature of data set [7]: Permeability coefficient of compound incubated for 120 mins by UV-Vis spectroscopy based PAMPA-BBB assay. In general terms: The PAMPA barrier holds no transporters, so it reflects passive diffusion.
A short description of data set [8]: Metabolic stability in human liver microsomes assessed as half life at 1 uM measured upto 60 mins by UPLC-MS/MS analysis. It is filed as ADME, Microsome. Background: Microsomes from liver hold many membrane-bound enzymes, among them those of drug oxidation.
Data set [9] in a line: Chemical stability of compound in CH3COONa/CH3COOH at pH 3.5 assessed as compound remaining at 10 uM incubated overnight by UPLC-MS/MS analysis. It is filed as physicochemical. To be noted: CH3COONa/CH3COOH buffer, read-out: Stability. An outline of the steps: (§2)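 Overnight incubation at room temperature, 10 μM final. Buffers: pH 3.5 CH₃COONa/CH₃COOH 0.1 M; pH 7.4 NaH₂PO₄/NaHPO₄ 10 mM; pH 10.4 NaHCO₃/Na₂CO₃ 0.5 M. Aliquots taken at t = 0 and after incubation, analysed by UPLC-MS/MS; expressed as % remaining.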

Data set [10] is described as follows: Metabolic stability in mouse liver microsomes assessed as compound remaining at 1 uM measured upto 60 mins by UPLC-MS/MS analysis. To be noted: read-out: Stability. It is filed as ADME, Microsome.
Data set [11] is described as follows: Chemical stability of compound in NaH2PO4/NaHPO4 at pH 7.4 assessed as compound remaining at 10 uM incubated overnight by UPLC-MS/MS analysis. Format: physicochemical. The conditions noted are these: NaH2PO4/NaHPO4 buffer, read-out: Stability. Summed up: as §2
Data set [12] can be described thus: Metabolic stability in human liver microsomes assessed as intrinsic clearance at 1 uM measured upto 60 mins by UPLC-MS/MS analysis. It is filed as ADME, Microsome. To be noted: read-out: CLH.
Data set [13] in a line: Chemical stability of compound in NaHCO3/Na2CO3 at pH 10.4 assessed as compound remaining at 10 uM incubated overnight by UPLC-MS/MS analysis. It is filed as physicochemical. The conditions noted are these: NaHCO3/Na2CO3 buffer, read-out: Stability. Summed up:
as §2

Data set [14] in a line: Metabolic stability in mouse liver microsomes assessed as half life at 1 uM measured upto 60 mins by UPLC-MS/MS analysis. Format: ADME, Microsome.
A short description of data set [15]: Metabolic stability in human liver microsomes assessed as compound remaining at 1 uM measured upto 60 mins by UPLC-MS/MS analysis. The conditions noted are these: read-out: Stability. It is filed as ADME, Microsome.
The nature of data set [16]: Metabolic stability in mouse liver microsomes assessed as intrinsic clearance at 1 uM measured upto 60 mins by UPLC-MS/MS analysis. Format: ADME, Microsome. To be noted: read-out: CLH.

The source made the active and inactive calls. The rule behind the calls is not given here.

By IC50 is commonly meant the concentration that gives 50% inhibition. A word on the inhibition: it is the relative decrease from the control value, in per cent. Usually Papp stands for the rate of passage across a membrane or cell layer, normalised by area and donor concentration. A higher Papp goes with fast passage. Usually half-life stands for how long it takes for the measured level to halve.

Take `Cc1cc(=O)oc2c(NC(=O)/C=C/c3ccccc3)c(O)ccc12`: the IC50 in data set [1] stood at 0.022 µM.

As for `Cc1cc(=O)oc2c(NC(=O)OCc3ccccc3)c(O)ccc12`, the concentration for half-maximal inhibition (IC50) in data set [1] is 17.2 µM.

For the compound `Cc1cc(=O)oc2c(NC(=O)Oc3ccccc3)c(O)ccc12`, the “inhibition (INH)” value in data set [2] was “Not Active”. For the same compound, the outcome in the data set with SH-SY5Y was Active.

As to `COC(=O)Nc1c(O)ccc2c(C)cc(=O)oc12`, the “inhibition (INH)” value in data set [2] is given as “Not Active”. Further, the inhibition at 100 µM in data set [3] came out at 50%.

On to `Cc1cc(=O)oc2c(NC(=O)CC(C)(C)C)c(O)ccc12`, for which the “inhibition (INH)” value in data set [2] is reported as “Not Active”. Moreover, the IC50 in data set [4] was determined as 7.35 µM.

For `C=CC(=O)Nc1c(O)ccc2c(C)cc(=O)oc12`, the IC50 turned out to be 38.1 µM in data set [1] and 16.3 µM in [4].

Consider `Cc1cc(=O)oc2c(NC(=O)C(C)C)c(O)ccc12`, for which the “inhibition (INH)” value in data set [2] and in [5] was “Not Active” each time. Also, in data set [4], the IC50 stood at 31 µM.

Consider `CCC(=O)Nc1c(O)ccc2c(C)cc(=O)oc12`, for which the “inhibition (INH)” value in data set [2] and in data set [5] was “Not Active” throughout. Moreover, in [4], the IC50 is 52.7 µM.

As for `Cc1cc(=O)oc2c(NC(=O)OCC(C)C)c(O)ccc12`, the “inhibition (INH)” value in data set [2] and in data set [5] was “Not Active” throughout.

Consider `Cc1cc(=O)oc2c(NC(=O)c3ccco3)c(O)ccc12`, for which, in data set [6], the inhibition at 100 µM is 50%. Besides, the IC50 in data set [4] is 17.3 µM.

Compound `CCOC(=O)Nc1c(O)ccc2c(C)cc(=O)oc12` showed a Papp at 2 h in [7] of 4.9 ×10⁻⁶ cm/s. The “inhibition (INH)” value in [5] is “Not Active”.

With `Cc1cc(=O)oc2c(NC(=O)OCCl)c(O)ccc12`, the IC50 in [1] is 9.19 µM.

As to `Cc1cc(=O)oc2c(NC(=O)CCl)c(O)ccc12`, the “inhibition (INH)” value in data set [2] is “Not Active”. The IC50 in data set [4] turned out to be 85.9 µM.

As to `O=C(NCCN1CCOCC1)c1ccc(Cl)cc1` [MOCLOBEMIDE], the inhibition at 100 µM in data set [3] stood at 50%.

For the compound `Cc1cc(=O)oc2c(NC(=O)OC(C)C)c(O)ccc12`, the IC50 in data set [1] was 1.88 µM.

`Cc1ccc(C(=O)Nc2c(O)ccc3c(C)cc(=O)oc23)cc1` registered a Papp at 2 h in data set [7] of 8.6 ×10⁻⁶ cm/s. Besides, the half-life at 1 µM in data set [8] was determined as 6.84 min; in data set [14] it was 17.1 min. Besides, the remaining at 10 µM in data set [9] is 98%; in [11] it was 113%; in data set [13] it was 118%. In addition, the remaining at 1 h, 1 µM in data set [10] is 8.3%; in data set [15], 0.5%. Further, the microsomal CLint at 1 µM in [12] came to 196 µL/min/mg; in data set [16], 131 µL/min/mg.

Turning to `COc1cc(C(=O)Nc2c(O)ccc3c(C)cc(=O)oc23)cc(OC)c1OC`, the “inhibition (INH)” value in data set [2] is “Not Active”. The inhibition at 100 µM in [3] was found to be 50%. Further, the IC50 in data set [4] is 68.3 µM.

The values above are taken from ChEMBL document CHEMBL5321203, “8-Amide and 8-carbamate substitution patterns as modulators of 7-hydroxy-4-methylcoumarin's antidepressant profile: Synthesis, biological evaluation and docking studies” (Eur J Med Chem, 2023).
